Measurements reported in ChEMBL document CHEMBL4627320, “Discovery of CRBN E3 Ligase Modulator CC-92480 for the Treatment of Relapsed and Refractory Multiple Myeloma” (J Med Chem, 2020).

Columns and labels:
[1] = Drug metabolism in assay cell medium assessed as compound racemization measured within 24 hrs; format: physicochemical
Summary of the method: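 Compound held in the same cell medium used for the H929 R10-1 antiproliferation assay; enantiomer levels followed by chiral monitoring over 24 h.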

[2] = molecular target: Protein cereblon/Zinc finger protein Aiolos (Homo sapiens, UniProt Q96SW2+Q9UKT9); test: Induction of CRBN-mediated pLOC-ePL-tagged aiolos (unknown origin) degradation in human DF15 cells assessed as minimum protein remaining incubated for 4 hrs by luminescence based beta-galactosidase enzyme fragmentation complementation assay; format: cell-based
[3] = Antiproliferative activity against lenalidomide-resistant human H929-R10-1 cells incubated for 5 days by CellTiter-Glo assay; format: functional; conditions: 120 h
Summary of the method: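 H929 R10-1 cells kept in log phase at 37°C, 5% CO₂, and plated at 5000 cells/well. Compounds were added as 10-point duplicate curves starting at 10µM with 1:3 dilutions, in 0.1% DMSO, final volume 40µl. Plates were incubated for 5 days. Viability was read by CellTiter-Glo luminescence after 1 h at room temperature in the dark. IC50 is the mean of ≥3 separate determinations.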

[4] = molecular target: Protein cereblon/DNA damage-binding protein 1 (Homo sapiens, UniProt Q96SW2); test: Displacement of Cy5-conjugated CELMoD from N-terminal 6-His tagged CRBN (1 to 442 residues) (unknown origin)/DDB1 (1 to 1140 residues) (unknown origin) incubated for 10 mins by FRET assay; format: protein assay
[5] = molecular target: Adrenergic receptor alpha-1 (Homo sapiens) (UniProt P35348+P25100+P35368); test: Inhibition of adrenergic receptor alpha1 (unknown origin) at 10 uM relative to control; format: protein assay
[6] = molecular target: D(2) dopamine receptor (Homo sapiens, UniProt P14416); test: Inhibition of D2S (unknown origin) at 10 uM relative to control
[7] = molecular target: Protein cereblon/Eukaryotic peptide chain release factor GTP-binding subunit ERF3A (Homo sapiens, UniProt P15170+Q96SW2); test: Induction of CRBN-mediated pLOC-ePL-tagged GSPT1 (unknown origin) degradation in human DF15 cells assessed as minimum protein remaining incubated for 4 hrs by luminescence based beta-galactosidase enzyme fragmentation complementation assay; format: cell-based
[8] = tested on: PBMC; test: Cytotoxicity against PBMC (unknown origin); format: cell-based
[9] = Solubility of the compound; format: physicochemical

Drug metabolism [1] | EC50 [2] [nM] | inhibition [5] [%] | inhibition [6] [%] | EC50 [7] [nM] | solubility [9] [µg/mL] | Structure (SMILES) | IC50 [3] [nM] | IC50 [4] [nM] | Activity [8]
Metabolite_Detected | 0.5 | – | – | – | – | O=C1CC[C@@H](N2Cc3c(OCc4ccc(CN5CCN(c6ccc(F)cc6F)CC5)cc4)cccc3C2=O)C(=O)N1 | 4.3 | 1160 | –
– | 0.2 | – | – | > 10000 | – | O=C1CCC(N2Cc3c(OCc4ccc(CN5CCN(c6ccccc6F)CC5)cc4)cccc3C2=O)C(=O)N1 (centres undefined) | 5 | – | Non-Toxic
– | 0.1 | – | – | > 10000 | – | O=C1CCC(N2Cc3c(OCc4ccc(CN5CCN(c6cccc(F)c6)CC5)cc4)cccc3C2=O)C(=O)N1 (centres undefined) | 3.7 | – | Non-Toxic
– | 0.5 | – | – | – | – | O=C1CCC(N2Cc3c(OCc4ccc(CN5CCC(F)(F)CC5)cc4)cccc3C2=O)C(=O)N1 (centres undefined) | 20.5 | – | –
– | 1 | 92.1 | 100 | – | – | N#Cc1cccnc1N1CCN(Cc2ccc(COc3cccc4c3CN(C3CCC(=O)NC3=O)C4=O)cc2)CC1 (centres undefined) | 56 | – | –
– | 0.1 | 33.7 | 7.9 | – | < 7 | O=C1CCC(N2Cc3c(OCc4ccc(C(=O)N5CCN(c6ccc(Cl)cc6)CC5)cc4)cccc3C2=O)C(=O)N1 (centres undefined) | 6.2 | – | –
– | 2.1 | – | – | > 10000 | – | O=C1CCC(N2C(=O)c3cccc(OCc4ccc(CN5CCN(c6ccc(F)cc6)CC5)cc4)c3C2=O)C(=O)N1 (centres undefined) | 146 | 322 | –
– | 0.1 | 100 | 94.7 | > 10000 | – | O=C1CCC(N2Cc3c(OCc4ccc(CN5CCN(c6ccc(F)cc6)CC5)cc4)cccc3C2=O)C(=O)N1 (centres undefined) | 2.8 | – | Non-Toxic
– | 3 | – | – | – | – | CN1CCN(Cc2ccc(COc3cccc4c3CN(C3CCC(=O)NC3=O)C4=O)cc2)CC1 (centres undefined) | 510 | – | –
– | 0.2 | – | – | > 10000 | – | O=C1CCC(N2Cc3c(OCc4ccc(CN5CCN(c6ccc(Cl)cc6Cl)CC5)cc4)cccc3C2=O)C(=O)N1 (centres undefined) | 9.2 | – | Non-Toxic
– | 0.1 | – | – | > 10000 | – | O=C1CCC(N2Cc3c(OCc4ccc(CN5CCN(c6ccccc6)CC5)cc4)cccc3C2=O)C(=O)N1 (centres undefined) | 2.1 | – | Non-Toxic

The remaining lines, values behind:

Structure (SMILES) | Drug metabolism [1] | EC50 [2] [nM] | inhibition [5] [%] | inhibition [6] [%] | EC50 [7] [nM] | solubility [9] [µg/mL] | IC50 [3] [nM] | IC50 [4] [nM] | Activity [8]
CC1(C)CCN(Cc2ccc(COc3cccc4c3CN(C3CCC(=O)NC3=O)C4=O)cc2)CC1 (centres undefined) | – | 0.3 | 21.5 | 66 | – | – | 9.9 | – | –
O=C1CCC(N2C(=O)c3cccc(OCc4ccc(CN5CCN(c6ccc(Cl)cc6Cl)CC5)cc4)c3C2=O)C(=O)N1 (centres undefined) | – | 3.3 | – | – | > 10000 | – | 170 | 877 | –
CC(C)C1CCN(Cc2ccc(COc3cccc4c3CN(C3CCC(=O)NC3=O)C4=O)cc2)CC1 (centres undefined) | – | 0.1 | 63 | 94 | – | – | 1.4 | – | –
O=C1CCC(N2C(=O)c3cccc(OCc4ccc(CN5CCN(c6ccc(F)cc6F)CC5)cc4)c3C2=O)C(=O)N1 (centres undefined) | – | 2.4 | – | – | > 10000 | – | 159 | 502 | –
O=C1CCC(N2Cc3c(NCc4ccc(CN5CCN(c6ccc(F)cc6F)CC5)cc4)cccc3C2=O)C(=O)N1 (centres undefined) | – | 1.5 | – | – | > 10000 | – | 26.3 | 194 | –
C[C@]1(N2Cc3c(OCc4ccc(CN5CCN(c6ccc(F)cc6F)CC5)cc4)cccc3C2=O)CCC(=O)NC1=O | – | > 10 | – | – | – | – | 496 | > 10000 | –
O=C1CCC(N2Cc3c(OCc4ccc(C(=O)N5CCN(c6ccc(F)cc6F)CC5)cc4)cccc3C2=O)C(=O)N1 (centres undefined) | – | 0.1 | 70.3 | 0.4 | – | < 7 | 4.9 | – | –
O=C1CCC(N2Cc3c(OCc4ccc(CN5CCN(c6ccc(Cl)cc6Cl)CC5=O)cc4)cccc3C2=O)C(=O)N1 (centres undefined) | – | 0.6 | – | – | – | < 7 | 6.7 | – | –
O=C1CCC(N2Cc3c(OCc4ccc(C(=O)N5CCN(c6ccc(Cl)cc6Cl)CC5)cc4)cccc3C2=O)C(=O)N1 (centres undefined) | – | 0.1 | 74.1 | 5.6 | – | < 7 | 3.3 | – | –
